# Screening data: PubChem, several laboratories
# Only a selection was taken, and hits are over-represented in it overall.
# UPR XBP1 act: adaptive UPR (XBP1) activation. CHO-XBP1 luciferase reporter, IRE1-XBP1 UPR activation, luminescence; percent of tunicamycin response, DMSO as zero. 0.33% of 330,000 active. activation, % at 20 µM;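 active = versus positive control, 20 µM dose yields 30% or more activation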;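 note: 100% = tunicamycin at 10 µg/mL and 0% = DMSO only wells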
#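 Signal: luciferase luminescence; Assay system: CHO-XBP1 luciferase reporter cells; Amount: one thousand reporter cells per well; Dosing: 20 µM single concentration, DMSO 1%; Benchmarks: high control tunicamycin 10 µg/mL final, low control DMSO vehicle only; Schedule: 6 h compound exposure at 37 °C, 5% CO2; Evaluation: percent activation relative to tunicamycin reference.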
# PvdQ inh: P. aeruginosa PvdQ acylase inhibition; inhibition, % at 10 µM; 0.063% of 340,000 active; purified PvdQ acylase, fluorescence plate reader; AID 488965; in the data active = inhibition above about 30%, passing the limit was not always enough;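 note: 0% = vehicle neutral wells and 100% = reference inhibitor wells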
# CHOP UPR activ: activators of apoptotic arm of unfolded protein response (CHOP); CHO-CHOP luciferase reporter, UPR activation, luminescence; percent of tunicamycin response over DMSO baseline; AID 449763; 0.34% of 330,000 active; activation, % at 10 µM;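 active = at 10 µM dose, activation of 40% or more, normalized to positive control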;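 note: 100% = tunicamycin at 10 µg/mL and 0% = DMSO alone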
#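 System: CHO-CHOP luciferase reporter cell line | Buffer or medium: F12 medium containing 10% fetal bovine serum | Doses: One dose, 10 µM in 0.5% DMSO | Times: 6 h compound exposure at 37 °C after overnight seeding | Signal: Luciferase luminescence | Read-out: % activation vs tunicamycin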
# CHOP inhibitor: inhibitors of CHOP induction in ER stress response | inhibition, % at 10 µM | CHO-K1 CHOP-promoter luciferase, tunicamycin-induced, 15-18 h | AID 2732 | 3.8% of 220,000 active;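 active = compounds that reduced the stress-induced luciferase reporter signal by more than about 70% of percent inhibition, limit read from the data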;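 note: 0% = tunicamycin plus vehicle and 100% = wells without tunicamycin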
# * hit, by the source's call; nt = no result shown.
SMILES,UPR XBP1 act,PvdQ inh,CHOP UPR activ,CHOP inhibitor
CCOC(=O)c1ccc(NS(=O)(=O)c2ccc(SC)cc2)cc1,0,-6,1,78*
Cc1nn(C(=O)c2cccs2)c(C)c1CN1C(=O)c2ccccc2C1=O,15,-8,4,81*
COc1ccc(Cn2c(O)c(C=Nc3ccc(C)cc3)c3ccccc3c2=O)cc1,-1,-8,2,52
Cc1[nH]n(-c2ccccc2)c(=S)c1C=Nc1ccc([N+](=O)[O-])cc1,nt,-6,nt,80*
O=C1COc2ccc(C(=O)COC(=O)c3ccc(F)cc3Cl)cc2N1,5,-8,2,nt
Cc1ccccc1N=C1NC(=O)/C(=C/c2cccnc2)S1,0,-15,1,17
COc1ccc(C(=O)C[n+]2cn(C(F)F)c3ccccc32)c(F)c1,-1,-11,1,9
CCC(=O)N(Cc1ccco1)c1nc(-c2cc(OC)ccc2OC)cs1,5,-6,0,75*
O=C(CNCCc1ccc(Cl)cc1)Nc1ccc(C(=O)N2CCCCC2)cc1,-3,-5,2,nt
Cc1ccc(-c2cc(C(F)F)n3ncc(C(=O)Nc4c(C)nn(Cc5c(Cl)cccc5Cl)c4C)c3n2)cc1,28,-12,23,91*
CC(C)(Oc1ccc(Cl)cc1)C(=O)OCC(=O)Nc1ncc(Cl)cc1Cl,-2,-7,-2,75*
Cc1ccc([N+](=O)[O-])cc1NC(=O)CSc1nncc2ccccc12,-1,-3,-2,nt
CC1CCCC(NC(=O)c2cn(C)c3ccc(S(=O)(=O)N4CCCC4)cc3c2=O)C1C (stereo not given),0,nt,-1,80*
Cc1sc2nc(CSc3cccc(C(F)(F)F)c3)[nH]c(=O)c2c1C,-1,3,-1,73*
COc1ccc2[nH]c(=O)c(C(c3nnnn3C3CCCC3)N(C)C3CCCCC3)cc2c1 (stereo not given),-1,1,0,75*
Cc1ccc(C(C)C)c(OCC(O)CN(C)Cc2ccccc2)c1 (stereo not given),-3,-8,1,nt
CCN(CC)CCC(=O)Nc1cccc2c1C(=O)c1ccccc1C2=O,-3,2,-1,32
COCCN(C(=O)COC(=O)CCc1ccccc1)c1c(N)n(Cc2ccccc2)c(=O)[nH]c1=O,-2,4,-2,nt
Cn1ncc(SCc2ccccc2)c(Cl)c1=O,-5,-12,2,50
CC(C)(C)NC(=O)COc1ccc(CNCc2cccs2)cc1,1,-8,-1,-5
O=C(Nc1cccc(Cl)c1)Nc1cccc(C(=O)O)c1,-7,-14,-6,21
CCNc1nc(Sc2ccc(C)cc2)cc(C(F)(F)F)n1,4,-5,-1,87*
O=C(O)c1cccc(N/N=C/c2cccs2)c1,-7,-9,-11,84*
COC(=O)C(CCSC)NS(=O)(=O)c1ccc(Cl)cc1 (stereo not given),5,-4,-3,-13
CCc1cc(C(=O)OC)c(NC(=O)CC2Nc3cc(C)c(C)cc3NC2=O)s1 (stereo not given),1,1,3,103*
SMILES,UPR XBP1 act,PvdQ inh,CHOP UPR activ,CHOP inhibitor
O=C(C[C@@H]1C/C=C\C[C@H](Cc2ccc(F)cc2)C(=O)OC[C@@H](Cc2c[nH]c3ccccc23)NC1=O)NCCO,0,-6,1,nt
CC(=O)Nc1nc(CCN2C(=O)c3ccccc3C2=O)cs1,1,-11,0,9
CCCCCNc1nc(-c2ccccc2)nc(-n2ccnc2)n1,0,-14,3,72*
Cc1cc(C)c(OCC(=O)N/N=C/c2ccc3c(c2)OCO3)c(C)c1,1,-6,-1,73*
O=C(NCCc1ccccc1)[C@@H]1CC=C[C@@H]2CCN(Cc3ccccc3)C(=O)[C@@H]21,1,10,-1,nt
CCCCN(CCCNC(=O)CN1C(=O)COc2ccccc21)c1ccccc1,-2,-13,1,74*
Cc1cc(Br)ccc1OCC(=O)N(Cc1nc(-c2ccccc2)no1)C(C)C,1,-14,1,95*
CCCCCc1cc(O)c2c(C)cc(=O)oc2c1,13,-5,0,72*
Cc1cccc(NC(=O)CN2C(=O)N/C(=C/c3ccc(C)s3)C2=O)c1,2,1,4,92*
C/C=C(\C)C(=O)OC1[C@H](OC(C)=O)C2(CO)C(CC1(C)C)C1=CCC3C4(C)CCC(O[C@@H]5O[C@H](C(=O)O)[C@@H](O[C@@H]6O[C@H](CO)[C@@H](O)[C@H](O)[C@H]6O)[C@H](O)[C@H]5O[C@H]5O[C@H](CO)[C@@H](O)[C@H](O)[C@H]5O)[C@](C)(CO)C4CCC3(C)[C@]1(C)C[C@H]2O (stereo not given in full),nt,2,nt,nt
O=c1cc(-c2ccccc2)nc(N2CCN(Cc3ccc4c(c3)OCO4)CC2)[nH]1,-2,-6,0,71*
O=C(O)c1cccc(COc2ccc3c(c2)CCC3)c1,-8,-8,-11,93*
